Each block holds one molecule with its values, some of them ahead of it.
Tests used:
[1] = molecular target: Matrix metalloproteinase-9 (Homo sapiens, UniProt P14780); assay: In vitro inhibitory activity against matrix metalloprotease-9.
[2] = In vivo inhibitory activity against Matrix metalloprotease enzyme by dialysis implant assay, value are relative to activity of CGS-27023 (64+/-3) at 25 mg/kg. po; type: functional
[3] = molecular target: T1, Disintegrin and metalloproteinase domain-containing protein 17 (Homo sapiens, UniProt P78536); assay: Inhibition of Tumor necrosis factor alpha converting enzyme (TACE) at 10 uM
Outline: (§1)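 Dose–response curves were not generated when inhibition was below 60% at 10 μM.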

[4] = molecular target: Collagenase 3 (Homo sapiens, UniProt P45452)
[5] = In vivo inhibitory activity against Matrix metalloprotease enzyme by dialysis implant assay, value are relative to activity of CGS-27023 (67+/-3) at 25 mg/kg. po; type: functional
[6] = molecular target: T2, Interstitial collagenase (Homo sapiens, UniProt P03956); assay: In vitro inhibitory activity against matrix metalloprotease-1
T2 sequence (P03956 whole entry): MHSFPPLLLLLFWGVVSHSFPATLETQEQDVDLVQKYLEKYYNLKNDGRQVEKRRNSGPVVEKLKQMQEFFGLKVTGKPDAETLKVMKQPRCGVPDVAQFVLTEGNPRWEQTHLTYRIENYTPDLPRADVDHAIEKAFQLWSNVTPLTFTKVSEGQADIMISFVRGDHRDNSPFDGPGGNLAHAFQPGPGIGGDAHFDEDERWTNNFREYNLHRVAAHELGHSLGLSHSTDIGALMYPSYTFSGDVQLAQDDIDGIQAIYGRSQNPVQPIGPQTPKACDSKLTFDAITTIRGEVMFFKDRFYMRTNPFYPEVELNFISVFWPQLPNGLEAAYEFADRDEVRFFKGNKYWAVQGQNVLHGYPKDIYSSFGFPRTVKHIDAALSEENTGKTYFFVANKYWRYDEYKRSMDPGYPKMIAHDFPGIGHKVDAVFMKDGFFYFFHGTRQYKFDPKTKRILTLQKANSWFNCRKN

[7] = molecular target: T1, Disintegrin and metalloproteinase domain-containing protein 17; assay: In vitro inhibitory activity against tumor necrosis factor alpha converting enzyme (TACE).
[8] = In vivo inhibitory activity against Matrix metalloprotease enzyme by dialysis implant assay, value is relative to activity of CGS-27023 (54+/-2) at 25 mg/kg. po; type: functional
[9] = molecular target: T3, Interstitial collagenase (Homo sapiens) (UniProt P03956); assay: Inhibition of Matrix metalloprotease-1 at 10 uM; outline: as §1
T3 sequence (whole entry): T2 sequence (P03956 whole entry)

[10] = In vivo inhibitory activity against Matrix metalloprotease enzyme by dialysis implant assay, value is relative to activity of CGS-27023 (62+/-5) at 25 mg/kg. po; type: functional
[11] = In vivo inhibitory activity against Matrix metalloprotease enzyme by dialysis implant assay, value is relative to activity of CGS-27023 (74+/-2) at 25 mg/kg. po; type: functional
[12] = test system: Oryctolagus cuniculus; assay: Effect of compound on cartilage in surgically induced osteoarthritis (OA) model in rabbit at 25 mg/kg; type: functional
Outline: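 Rabbits had anterior cruciate ligament transection plus meniscectomy in one knee, with sham surgery on the contralateral knee. From day 10 after surgery, groups of 12 were dosed once daily by oral gavage with vehicle, test compound or the RS-130830 reference for 4 weeks. Knee joints were then collected and scored for gross pathological changes by blinded investigators.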

[13] = test system: Rattus norvegicus; assay: In vivo inhibition of by Matrix metalloprotease enzyme Sponge-wrapped cartilage assay at 5 mg/kg. po. bid; type: functional
[14] = In vivo inhibitory activity against Matrix metalloprotease enzyme by dialysis implant assay, value is relative to activity of CGS-27023 (75+/-2) at 25 mg/kg. po; type: functional
[15] = In vivo inhibition of Matrix metalloprotease enzyme by Sponge-wrapped cartilage assay, compared to activity of RS-130830 (20+/-2) at 5 mg/kg. po. bid; type: functional
[16] = In vivo inhibition of Matrix metalloprotease enzyme by Sponge-wrapped cartilage assay, compared to activity of RS-130830 (inactive) at 5 mg/kg. po. qd; type: functional
[17] = In vivo inhibition of Matrix metalloprotease enzyme by Sponge-wrapped cartilage assay, value is relative to activity of RS-130830 (40+/-3) at 10 mg/kg. po. bid; type: functional
[18] = In vivo inhibitory activity against Matrix metalloprotease enzyme by dialysis implant assay, value are relative to activity of CGS-27023 (73+/-4) at 25 mg/kg. po; type: functional

Matrix metalloproteinase-9, sequence (P14780 whole entry): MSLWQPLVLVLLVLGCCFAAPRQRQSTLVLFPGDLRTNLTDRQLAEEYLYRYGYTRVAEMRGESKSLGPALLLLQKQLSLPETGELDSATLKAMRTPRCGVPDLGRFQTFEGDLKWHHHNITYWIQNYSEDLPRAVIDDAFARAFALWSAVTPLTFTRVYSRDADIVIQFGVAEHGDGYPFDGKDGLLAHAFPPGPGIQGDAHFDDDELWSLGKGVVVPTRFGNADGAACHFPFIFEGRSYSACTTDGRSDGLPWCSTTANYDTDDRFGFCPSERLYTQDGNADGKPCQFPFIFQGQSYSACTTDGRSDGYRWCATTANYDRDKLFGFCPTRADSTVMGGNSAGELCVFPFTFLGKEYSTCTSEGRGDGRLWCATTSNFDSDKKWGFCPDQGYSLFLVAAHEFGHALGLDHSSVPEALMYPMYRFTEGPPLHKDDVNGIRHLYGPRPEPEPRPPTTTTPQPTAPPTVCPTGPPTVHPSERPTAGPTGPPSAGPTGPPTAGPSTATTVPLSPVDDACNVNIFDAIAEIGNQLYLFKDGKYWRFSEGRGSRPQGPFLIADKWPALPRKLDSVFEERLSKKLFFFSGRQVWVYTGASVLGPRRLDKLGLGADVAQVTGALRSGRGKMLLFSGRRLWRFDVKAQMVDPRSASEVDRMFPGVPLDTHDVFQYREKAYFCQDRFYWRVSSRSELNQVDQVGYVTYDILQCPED
T1 sequence (P78536 whole entry, the tested form may be a part): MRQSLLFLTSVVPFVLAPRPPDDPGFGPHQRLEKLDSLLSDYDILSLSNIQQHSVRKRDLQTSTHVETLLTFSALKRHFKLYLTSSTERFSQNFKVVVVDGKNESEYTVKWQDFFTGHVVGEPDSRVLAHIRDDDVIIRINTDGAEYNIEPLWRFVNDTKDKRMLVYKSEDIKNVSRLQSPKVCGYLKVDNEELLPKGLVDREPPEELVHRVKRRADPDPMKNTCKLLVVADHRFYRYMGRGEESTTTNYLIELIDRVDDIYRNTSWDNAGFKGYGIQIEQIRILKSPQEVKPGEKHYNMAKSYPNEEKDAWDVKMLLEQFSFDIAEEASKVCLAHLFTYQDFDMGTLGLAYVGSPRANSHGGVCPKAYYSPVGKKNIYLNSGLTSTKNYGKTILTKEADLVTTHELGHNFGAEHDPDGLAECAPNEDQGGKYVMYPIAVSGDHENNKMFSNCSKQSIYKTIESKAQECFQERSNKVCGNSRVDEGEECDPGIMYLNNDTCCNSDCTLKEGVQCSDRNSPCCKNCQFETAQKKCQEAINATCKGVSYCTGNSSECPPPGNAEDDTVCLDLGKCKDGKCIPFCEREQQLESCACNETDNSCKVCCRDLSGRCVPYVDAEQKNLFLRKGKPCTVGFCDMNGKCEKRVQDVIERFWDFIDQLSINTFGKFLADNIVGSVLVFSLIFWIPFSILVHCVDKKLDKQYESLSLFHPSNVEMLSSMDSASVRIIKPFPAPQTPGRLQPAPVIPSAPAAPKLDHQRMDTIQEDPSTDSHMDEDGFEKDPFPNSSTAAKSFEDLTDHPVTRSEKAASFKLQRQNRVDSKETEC

SMILES: CCCCOc1ccc(S(=O)(=O)C2(C(=O)NO)CCN(Cc3cccc(OC)c3)CC2)cc1
inhibition in vivo at 25 mg/kg [5]: 82% | IC50 [1]: 3 nM

SMILES: CCCCOc1ccc(S(=O)(=O)C2(C(=O)NO)CCOCC2)cc1
IC50 [6]: 1380 nM | IC50 [1]: 9.2 nM | IC50 [7]: 177 nM | IC50 [4]: 1.4 nM

SMILES: COc1ccc(S(=O)(=O)C2(C(=O)NO)CCN(CCOc3ccccc3)CC2)cc1
inhibition in vivo at 25 mg/kg [8]: 6% | IC50 [1]: 26 nM | IC50 [4]: 3 nM

SMILES: COc1ccc(S(=O)(=O)C2(C(=O)NO)CCN(C(C)(C)C)CC2)cc1
inhibition [9]: 59% | inhibition [3]: 9%

SMILES: COc1ccc(S(=O)(=O)C2(C(=O)NO)CCN(CCc3ccccc3)CC2)cc1
inhibition in vivo at 25 mg/kg [10]: 68% | IC50 [4]: 9 nM

SMILES: CCCCOc1ccc(S(=O)(=O)C2(C(=O)NO)CCN(CCOc3ccccc3)CC2)cc1
inhibition in vivo at 25 mg/kg [8]: 29% | IC50 [1]: 5 nM

SMILES: O=C(NO)C1(S(=O)(=O)c2ccc(Oc3ccc(Cl)cc3)cc2)CCNCC1
IC50 [6]: 1260 nM | IC50 [1]: 2 nM | IC50 [7]: 848 nM | IC50 [4]: 2 nM

SMILES: COc1ccc(S(=O)(=O)C2(C(=O)NO)CCN(C3CCCCCCC3)CC2)cc1
inhibition in vivo at 25 mg/kg [11]: 71% | inhibition [3]: 22%

SMILES: O=C(NO)C1(CS(=O)(=O)c2ccc(Oc3ccc(Cl)cc3)cc2)CCOCC1 [CTS-1027]
IC50 [6]: 233 nM | gross pathology score at 25 mg/kg [12]: 7.9 score | inhibition in vivo at 5 mg/kg [13]: 20% | IC50 [7]: 176 nM

SMILES: CCCCOc1ccc(S(=O)(=O)C2(C(=O)NO)CCN(Cc3ccc(OCCN4CCCCC4)cc3)CC2)cc1
inhibition in vivo at 25 mg/kg [14]: 98% | inhibition in vivo at 5 mg/kg [15]: 56% | inhibition in vivo at 5 mg/kg [16]: 33% | inhibition in vivo at 10 mg/kg [17]: 67%

Further lines, with some results ahead:

IC50 [1]: 10 nM
SMILES: COc1ccc(S(=O)(=O)C2(C(=O)NO)CCN(Cc3ccccc3)CC2)cc1

IC50 [1]: 20 nM | IC50 [4]: 5 nM
SMILES: CCCCOc1ccc(S(=O)(=O)C2(C(=O)NO)CCN(Cc3ccc(Cl)c(Cl)c3)CC2)cc1
inhibition in vivo at 25 mg/kg [2]: 14% | inhibition [3]: 57%

IC50 [1]: 6 nM
SMILES: COc1ccc(S(=O)(=O)C2(C(=O)NO)CCN(Cc3ccc(-c4ccccn4)cc3)CC2)cc1
inhibition in vivo at 25 mg/kg [2]: 78%

IC50 [4]: 6 nM
SMILES: Cc1ccc(CN2CCC(C(=O)NO)(S(=O)(=O)c3ccc(OCc4ccc(Cl)cc4)cc3)CC2)cc1

IC50 [6]: 490 nM
SMILES: COc1ccc(CN2CCC(C(=O)NO)(S(=O)(=O)c3ccc(Oc4ccc(Cl)cc4)cc3)CC2)cc1
inhibition in vivo at 25 mg/kg [18]: 93% | IC50 [7]: 492 nM
